Experimental data as given in article PMC7056050 (Clinical and Translational Gastroenterology, 2020).

What was measured:
claudin-1 [1] = target: T1, claudin-1 (Mus musculus, UniProt O88551); experiment: Side-view confocal endomicroscopy of colon in vivo; design: species or system CPC;Apc mice; details: for Binding/staining pattern in normal colon on confocal images: in vivo, ~1 hour after i.v. 200 μM in 200 μL PBS
T1 sequence (O88551 1-211): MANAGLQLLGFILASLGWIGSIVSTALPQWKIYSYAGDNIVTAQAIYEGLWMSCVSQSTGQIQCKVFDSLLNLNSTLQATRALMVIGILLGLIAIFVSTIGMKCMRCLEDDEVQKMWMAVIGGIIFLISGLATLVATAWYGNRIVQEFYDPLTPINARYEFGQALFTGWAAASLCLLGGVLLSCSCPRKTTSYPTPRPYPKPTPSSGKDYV

claudin-1 [2] = target: T1, claudin-1; type: in vivo, CPC;Apc mice; details: wide-field NIR fluorescence after intravenous administration
In short: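 Mice aged 2–4 months ate chlorophyll-free chow for 1 week, were fasted 4–6 h and had the colon rinsed with water. They were under isoflurane 2–4% in oxygen (0.5 L/min). A rigid endoscope in the distal colon gave 671 nm excitation; 200 μM peptide in 200 μL PBS was given i.v. Images were taken 0–24 h and normalised to coregistered reflectance. T/B ratios used mean intensity of three 20×20 μm2 regions each for adenoma and adjacent normal mucosa. Control peptide was imaged in the same mouse 7 days later. n = 6 mice per group; data log-transformed; paired t tests.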

[3] = Serum stability by HPLC, incubation in mouse serum ex vivo; type: in vitro ADME; details: 30 uM peptide in mouse serum at 37 °C, supernatant analysed by HPLC
In short: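 Peptide at 30 uM was incubated in mouse serum at 37 °C for up to 24 h. Samples were taken at 0, 1, 2 and 24 h and centrifuged at 14,000 rpm. Supernatant aliquots were analysed by HPLC at each time point.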

[4] = Biodistribution in major organs; design: species or system CPC;Apc mice; details: organs ex vivo ~1 hour after i.v. injection, IVIS, n = 6
In short: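 CPC;Apc mice received 200 μL PBS containing 200 μM labelled peptide, control peptide or free Cy5.5 i.v. They were sacrificed ~1 h later. Organs were rinsed in cold PBS, dried and imaged unperfused (ex 640 nm, em 720 nm). Intensity was averaged from three regions per organ. Values were log-transformed and fitted to an ANOVA with 24 means (3 groups, 8 tissues) plus mouse effects.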

claudin-1 [5] = target: T1, claudin-1; experiment: Ex vivo peptide staining; type: binding; details: for Mean fluorescence intensity, adenoma vs normal: ex vivo staining, 0.5 μM peptide, paired t tests, n = 6 per group
In short: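 Distal colon was opened, rinsed in cold PBS, fixed ~48 h in 10% neutral-buffered formalin, moved to 70% ethanol and processed for histology. Adjacent sections were deparaffinized and antigen-retrieved. Blocking was 2% BSA ~1 h, then 0.5 μM peptide for 10 min. For colocalization, peptide came first, then anti-claudin-1 antibody detected with AF488 goat anti-rabbit IgG. Imaged by inverted confocal microscopy.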

[6] = ex vivo, peptide then anti-claudin-1 antibody-AF488, merged image

Substance | Mean fluorescence intensity, adenoma vs adjacent normal colon (claudin-1 [1]; confocal, ~1 hour after injection, paired t test, n = 11 mice) | Binding/staining pattern in normal colon on confocal images (claudin-1 [1]) | Fluorescence signal from nonpolypoid adenoma (claudin-1 [2]) | Peptide stability in mouse serum by HPLC at 24 hours [3] | Mean fluorescence intensity, adenoma vs adjacent normal colon [4] | Mean fluorescence intensity, adenoma vs normal (claudin-1 [5]) | Correlation ρ of co-staining with anti-claudin-1 antibody, adenoma (claudin-1 [5]; [6]) | Correlation ρ of co-staining with anti-claudin-1 antibody, normal colon (claudin-1 [5]; [6]) | Fluorescence signal from polypoid adenoma (claudin-1 [2]) | Staining of adenoma and normal colon sections (claudin-1 [5]; 0.5 μM peptide for 10 minutes on formalin-fixed sections, confocal microscope)
RTSPSSR [RTS*-Cy5.5] | significantly greater for adenoma than for adjacent normal colon | binding at tight junctions in between cells | increased intensity | signs of peptide breakdown | significantly greater | significantly greater for adenoma vs normal | 0.66 | 0.60 | – | –
SPTSSRR [SPT*-Cy5.5, reference compound] | – | vague appearance of crypt structures | minimal signal | – | – | No difference | – | – | minimal signal | Minimal signal
